Source: PubChem BioAssay (several laboratories)
hERG protect: hERG (human) protection from proarrhythmic block | activation (rescue from dofetilide block), less the hit threshold, % at 10 µM | actives 0.51% (n = 310,000) | CHO-hERG, FluxOR thallium flux, dofetilide IC70 present | Q12809;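 active means activation above the mean of controls blocked by dofetilide plus 5 SD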;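 further: thallium influx through hERG after potassium depolarization seen as dye fluorescence rise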
Target sequence (Q12809 whole entry, looked up): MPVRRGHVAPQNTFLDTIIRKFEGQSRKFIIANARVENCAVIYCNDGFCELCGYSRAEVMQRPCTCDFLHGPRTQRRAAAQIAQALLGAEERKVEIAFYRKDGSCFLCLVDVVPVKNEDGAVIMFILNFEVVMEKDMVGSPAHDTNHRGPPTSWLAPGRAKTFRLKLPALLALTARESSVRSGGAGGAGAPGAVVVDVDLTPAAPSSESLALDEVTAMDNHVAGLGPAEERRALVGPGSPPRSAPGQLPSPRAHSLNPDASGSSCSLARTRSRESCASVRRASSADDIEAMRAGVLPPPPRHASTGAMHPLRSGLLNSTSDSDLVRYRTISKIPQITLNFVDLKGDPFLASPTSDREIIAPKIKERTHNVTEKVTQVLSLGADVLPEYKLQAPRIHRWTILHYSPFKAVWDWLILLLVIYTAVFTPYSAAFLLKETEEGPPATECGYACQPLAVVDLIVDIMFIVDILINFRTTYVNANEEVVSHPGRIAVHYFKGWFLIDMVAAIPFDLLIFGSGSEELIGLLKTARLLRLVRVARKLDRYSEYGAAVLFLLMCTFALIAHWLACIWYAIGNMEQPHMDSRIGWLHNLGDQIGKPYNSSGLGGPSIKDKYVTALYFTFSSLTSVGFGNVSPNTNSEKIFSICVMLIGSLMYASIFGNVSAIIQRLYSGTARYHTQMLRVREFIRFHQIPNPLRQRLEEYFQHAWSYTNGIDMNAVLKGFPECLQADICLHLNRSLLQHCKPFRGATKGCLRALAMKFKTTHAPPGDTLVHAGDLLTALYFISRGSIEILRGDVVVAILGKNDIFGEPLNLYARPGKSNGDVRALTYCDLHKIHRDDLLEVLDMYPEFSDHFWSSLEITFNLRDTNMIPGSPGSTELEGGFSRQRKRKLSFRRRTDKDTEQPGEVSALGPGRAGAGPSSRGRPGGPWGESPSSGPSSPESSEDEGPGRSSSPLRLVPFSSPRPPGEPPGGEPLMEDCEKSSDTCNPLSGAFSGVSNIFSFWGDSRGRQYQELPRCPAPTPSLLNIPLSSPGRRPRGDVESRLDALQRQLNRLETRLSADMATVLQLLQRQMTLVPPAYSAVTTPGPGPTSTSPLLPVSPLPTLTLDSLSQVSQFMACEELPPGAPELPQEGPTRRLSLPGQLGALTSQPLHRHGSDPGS
KCNQ1 pot: potentiates or activates the human KCNQ1 potassium channel. AID 2648. CHO-K1 KCNQ1, thallium flux FluxOR fluorescence; stronger effect = higher value. P51787. actives 0.35% (n = 310,000). B-score at 10 µM;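 active means fluorescence ratio B-score, a plate-corrected score, at least three library SD, with initial intensity B-score within 5 SD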
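Test system: CHO-K1 cells stably expressing KCNQ1 / Medium: assay buffer / Also added: depolarizing K+/Tl+ stimulus, K2SO4 and Tl2SO4 each 12.5 mM in 5x stock / Incubation: 90 min dye loading and 20 min compound exposure, both at room temperature / Signal: thallium influx via FluxOR fluorescence, kinetic imaging / Evaluation: B score of baseline-normalized fluorescence ratio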
KCNK9 inh: blocks the human KCNK9 two-pore domain potassium channel. Q9NPC2. HEK293 KCNK9, FluxOR thallium flux fluorescence; stronger effect = lower value. B-score at 10 µM. actives 1.2% (n = 310,000). AID 488922;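 active means ratio B-score over 3 SD below the library mean, with starting fluorescence within 5 SD of its mean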;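 further: negative B-score means less thallium flux so channel inhibition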
KCC2 mod: modulates chloride dependent transport by human KCC2; Q9H2X9; KCC2 cells, thallium flux FluoZin-2 fluorescence; B-score of Tl+ flux slope (higher = more flux/activation; lower = inhibition) at 10 µM; actives 2.2% (n = 190,000); AID 1456;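 active means thallium flux slope and its plate-corrected score both differing from the plate sample mean at a set confidence after two filtering rounds, in either direction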;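 further: slope of fluorescence scaled to starting intensity during 10 to 20 s after thallium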
KCNK3 inh: human KCNK3 channel inhibition, primary screen; CHO-KCNK3 thallium flux, FluxOR fluorescence; stronger effect = lower value; B-score at 10 µM; actives 0.84% (n = 340,000);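 active means B-score under library mean minus 4 SD, starting fluorescence ratio at most library mean plus 5 SD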;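 further: more negative B-score means stronger inhibition of thallium flux through KCNK3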
KCNQ1 inh: inhibitors of human KCNQ1 potassium channel. P51787. CHO-K1 KCNQ1, FluxOR thallium flux fluorescence; stronger effect = higher value. B-score at 10 µM. actives 1.3% (n = 310,000). AID 2642;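 active means compounds whose thallium flux B-score, printed positive for inhibition, exceeds three library SD while starting fluorescence stays within three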;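 further: channel opened by potassium depolarization with thallium stimulus after 20 min compound exposure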
KCC2 secondary: KCC2 (human) modulation, secondary assay. shares compounds with KCC2 mod. HEK293-KCC2, thallium flux, FluoZin2 fluorescence; stronger effect = higher value. normalised thallium flux (F/F0 slope) at 10 µM. actives 15% (n = 3,700);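 active means thallium flux slope above the same plate's solvent-only control mean plus 3 SD; inconclusive means the two replicate wells disagree; inactive means no significant difference from solvent-only control wells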
KCC2 bumet counter: thallium flux persisting under bumetanide in KCC2 cells, counter-screen secondary assay; shares compounds with KCC2 mod; HEK293-KCC2 + bumetanide/ouabain, thallium flux FluoZin2; stronger effect = higher value; normalized thallium flux at 10 µM; actives 49% (n = 3,700);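 active means thallium entry rate above the same plate's blocked-transporter control wells by more than 3 SD; inconclusive means the two repeat wells disagree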;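 further: raw slope of fluorescence over initial fluorescence between 10 and 20 s after thallium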
KCC2 sec2: KCC2 (human) modulation, second secondary assay | shares compounds with KCC2 mod | HEK293-KCC2, thallium flux FluoZin2 fluorescence; actives lie on both sides; F/F0 rise rate, 10–20 s post-thallium | normalized thallium flux at 10 µM | actives 23% (n = 3,700);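 active means thallium flux slope more than 3 SD above or below the plate's solvent-only control mean, mostly below; inconclusive means the two repeat wells disagreed; inactive means no significant shift from solvent-only controls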;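 further: raw slope with 0.1% DMSO as baseline and bumetanide as block control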
HEK counter1: acts in parental HEK cells, KCC2 counter-screen | thallium flux rate (normalised fluorescence) at 10 µM | shares compounds with KCC2 mod | HEK293 parental cells, thallium flux FluoZin2, ouabain; baseline-ratio fluorescence slope, 10–20 s after thallium | actives 46% (n = 3,700) | AID 1716;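 active means thallium flux rate significantly above the same plate's solvent-only control wells, beyond their mean plus 3 SD; inconclusive means the two replicate wells gave conflicting results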
KCC2 retest ouab: KCC2 (human) modulation, ouabain retest; AID 1717; shares compounds with KCC2 mod; actives 48% (n = 3,700); raw Tl+ flux slope (below DMSO = inhibition, above = activation) at 10 µM; HEK293-KCC2, thallium flux FluoZin2 fluorescence; bidirectional: low = inhibitor, high = activator;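 active means thallium flux slope beyond 3 SD from same-plate DMSO control mean in most replicates, usually higher, sometimes lower; inconclusive means repeat tests gave conflicting results; inactive means no significant difference from controls in most replicates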;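 further: slope of initial-normalized fluorescence between seconds 10 and 20 after thallium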
HEK293 Tl flux2: acts in parental HEK cells, second KCC2 counter-screen; shares compounds with KCC2 mod; HEK293 parental, thallium flux FluoZin-2 fluorescence slope; thallium flux slope at 10 µM; actives 33% (n = 3,700);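 active means thallium flux slope above the same plate's solvent-control mean plus 3 SD in both duplicate wells; inconclusive means duplicate wells that disagreed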;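 further: run without ouabain in cells lacking the KCC2 cotransporter; slope of fluorescence scaled to its starting value between 10 and 20 s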
* marks the source's active call; other numbers are inactive results; i = inactive; ? = inconclusive; . = no result shown. This is a sample that favours compounds with a hit; in the whole collection about 4.1% have one here.

SMILES	hERG protect	KCNQ1 pot	KCNK9 inh	KCC2 mod	KCNK3 inh	KCNQ1 inh	KCC2 secondary	KCC2 bumet counter	KCC2 sec2	HEK counter1	KCC2 retest ouab	HEK293 Tl flux2
COc1ccccc1NS(=O)(=O)c1ccc(C(=O)NCC(c2ccc(F)cc2)N2CCOCC2)cc1 (stereo not drawn)	.	.	.	.	i	.	.	.	.	.	.	.
COc1cc(C(C)=O)ccc1OCC(=O)Nc1ccccc1N1CCCC1	-22	i	i	.	i	i	.	.	.	.	.	.
Cc1cc(C)n(-c2nc3c(c(=O)n(C)c(=O)n3C)n2C)n1	-4	i	i	1.1	i	i	.	.	.	.	.	.
O=c1c2ccccc2[nH]c(=S)n1CCN1CCc2ccccc2C1	-2	i	i	58*	i	i	0.018*	0.13*	0.03	0.036*	0.069*	0.015*
CCOC(=O)c1sc2ncnc(NCC(c3cccs3)N(C)C)c2c1C (stereo not drawn)	20*	55*	i	.	i	i	0.041*	0.17*	0.046*	0.093*	0.086*	0.035*
O=C1c2[nH]nc(-c3ccccc3O)c2C(c2ccccc2)N1Cc1ccco1 (stereo not drawn)	-11	i	i	0.24	i	i	.	.	.	.	.	.
S=c1[nH]nc(COc2ccccc2)n1/N=C/c1ccc(Br)s1	-13	i	i	51*	i	i	?	0.077*	0.034	0.022*	0.027*	0.026*
COc1ccc(Nc2cc(C)nc3ccccc23)cc1	-8	i	i	1.3	i	i	0.0098	0.008*	0.03	0.0073	0.021	0.011
Cn1ccnc1SCC(=O)Nc1cccc2ccccc12	-4	i	i	-0.16	i	i	.	.	.	.	.	.
CCc1ccc(OCc2nnc(SCC(=O)NCC3CCCO3)n2C)cc1 (stereo not drawn)	-8	i	i	.	i	i	.	.	.	.	.	.
CC1CC(C)CN(C(=O)Cn2c(=O)c3cccn3c3cccnc32)C1 (stereo not drawn)	1	i	i	.	i	i	.	.	.	.	.	.
O=S1(=O)C=C(SCc2ccc(F)cc2)Nc2ccccc21	-5	i	i	-4.3*	i	i	0.0078	0.0063	0.028	0.0071	0.027*	0.01
CCc1ccccc1Nc1nc(N)nc(COC(=O)c2cccn2C)n1	-11	i	i	-5.6*	i	i	0.0064	0.0035	0.028	0.0071	0.016	0.0096
COc1ccc(CC(=O)NC(=S)NNC(=O)COc2c(C)cccc2C)cc1	-5	i	i	7.3*	i	i	0.013*	0.038*	0.034	0.015*	?	0.012*
CC(=O)Nc1ccc(N2C(=O)CSC2c2c(F)cccc2Cl)cc1 (stereo not drawn)	-6	i	i	0.017	i	i	.	.	.	.	.	.
Cc1cc(N2CCOCC2)n2ncc(-c3ccccc3Cl)c2n1	-4	i	i	.	i	i	.	.	.	.	.	.
S=c1[nH]nc(COc2cccc(Cl)c2)n1Cc1ccccc1	-6	i	i	20*	i	i	0.01	0.028*	0.034	0.015*	?	0.012*
Cc1ccc([N+](=O)[O-])c(-c2n[nH]c(=S)n2-c2cccc(Cl)c2)c1	-5	i	i	7.1*	i	i	0.014*	0.032*	0.037	0.012*	?	0.012*
Cc1ccc(NC2=C(N3CCOCC3)C(=O)c3ccccc3C2=O)cc1	-12	i	i	.	i	i	0.0055	0.005	0.026*	0.008	?	0.011
Cc1cc(C)c2c(n1)nn1c(C3CC3)cc(C(F)(F)F)nc21	-7	i	i	0.15	i	i	.	.	.	.	.	.
O=C(NNC(=O)c1cc2ccccc2o1)c1ccc(Cl)cc1	-8	i	i	8.7*	i	i	0.01	0.024*	0.033	0.011*	?	0.012*
CCCCOc1ccc(CSCCNC(=S)Nc2ccccc2)cc1	2	i	i	-0.54	i	i	.	.	.	.	.	.
Cc1cc(/C=C2\SC(=S)NC2=O)cc(C)c1O	-5	i	i	7.6*	i	i	0.006	0.036*	0.027	0.02*	0.027*	0.02*
CC(NC(=O)CCc1nnc(-c2ccc(-c3ccccc3)cc2)o1)c1nccs1 (stereo not drawn)	-8	i	i	-4.1*	i	i	0.015	0.0046	0.024*	0.0071	0.014	0.0098
CCc1nn2c(=O)cc(COc3cccc(NC(=O)c4ccco4)c3)nc2s1	-5	i	i	.	i	i	.	.	.	.	.	.
O=[N+]([O-])c1ccc(/C=N/Nc2nc(N3CCCC3)nc(N3CCCC3)n2)o1	-12	i	i	6.1*	i	i	0.0053	0.0044	0.029	0.0078	0.018	0.011
Cc1c(NC(=O)c2ccc(Br)o2)cccc1C(=O)O	-9	i	i	.	i	i	.	.	.	.	.	.
CNC(=S)N/N=C(\C)c1cccc(C(F)(F)F)c1	-4	i	i	4.2*	i	i	?	0.033*	0.036	0.013*	?	0.012*
